According to ChEMBL document CHEMBL6134774, “Novel benzenesulfonamides containing a dual triazole moiety with selective carbonic anhydrase inhibition and anticancer activity” (RSC Med Chem, 2025):
pIC50, pKi: −log10 of the molar value.

Assays:
L929 = experiment: Cytotoxicity against mouse L929 cells assessed as cell viability measured after 48 hrs by MTT assay; conditions: L929, 48 h
A549 = experiment: Cytotoxicity against human A549 cells assessed as cell viability measured after 48 hrs by MTT assay; conditions: A549, 48 h
Hep 3B2 = experiment: Cytotoxicity against human Hep3B cells assessed as cell viability measured after 48 hrs by MTT assay
Carbonic anhydrase 12 = Carbonic anhydrase 12 (Homo sapiens, UniProt O43570); experiment: Inhibition of human CA12 assessed as inhibition constant
Summary of the method: (§1)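 Esterase activity of the hCA isoform was followed spectrophotometrically by Verpoorte's method, as the rise in absorbance at 348 nm with p-nitrophenyl acetate as substrate. Increasing inhibitor concentrations were incubated with the substrate, from 1 mg mL−1 DMSO stocks, to derive KI. Results are means of triplicate assays ± SEM.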

Carbonic anhydrase 9 = Carbonic anhydrase 9 (Homo sapiens, UniProt Q16790); experiment: Inhibition of human CA9 assessed as inhibition constant; summary of the method: as §1

Carbonic anhydrase 12, sequence (O43570 whole entry, canonical isoform): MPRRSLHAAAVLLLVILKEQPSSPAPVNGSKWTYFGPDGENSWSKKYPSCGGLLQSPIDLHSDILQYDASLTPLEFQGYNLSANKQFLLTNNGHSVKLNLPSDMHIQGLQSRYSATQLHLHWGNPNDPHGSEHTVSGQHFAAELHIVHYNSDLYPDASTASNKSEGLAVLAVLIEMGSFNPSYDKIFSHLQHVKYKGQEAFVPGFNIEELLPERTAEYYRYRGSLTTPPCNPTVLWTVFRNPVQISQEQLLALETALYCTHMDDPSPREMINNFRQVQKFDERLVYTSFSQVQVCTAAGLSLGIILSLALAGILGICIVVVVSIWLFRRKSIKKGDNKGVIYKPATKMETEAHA

O=c1[nH]cc(F)c(=O)[nH]1 [FLUOROURACIL]
pIC50 (L929): 4.85 | pIC50 (A549): 4.00 | pIC50 (Hep 3B2): 4.22

CCCCCCCO/N=C(/C)c1nnn(-c2ccc(S(N)(=O)=O)cc2)c1C
pKi (Carbonic anhydrase 12): 6.93 | pKi (Carbonic anhydrase 9): 6.71
